From ChEMBL document CHEMBL1157732, “Piperazinyl pyrimidine derivatives as potent gamma-secretase modulators” (Bioorg Med Chem Lett, 2010)
pIC50: −log10 of the molar value.

Assays:
[1] = Activity at gamma-secretase expressed in human SH-SY5Y cells assessed as inhibition of amyloid beta 40 production by electrochemiluminescence assay; assay type: cell-based
In short: (§1)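 SH-SY5Y cells stably overexpressing the β-APP C-terminal fragment SPA4CT; Aβ40 and Aβ42 peptides secreted into the medium quantified by electrochemiluminescent detection; IC50 values derived from these measurements.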

[2] = Activity at gamma-secretase expressed in human SH-SY5Y cells assessed as inhibition of amyloid beta 42 production by electrochemiluminescence assay; assay type: cell-based; in short: as §1
[3] = target: Gamma-secretase; assay: Inhibition of gamma-secretase-mediated NotchdeltaE cleavage in human HeLa cells by luciferase assay; assay type: cell-based
[4] = target: Gamma-secretase (Homo sapiens) (UniProt Q96BI3+Q9NZ42+Q8WW43+P49768+Q92542+P49810); assay: Selectivity ratio, IC50 for human gamma-secretase-mediated NotchdeltaE cleavage to IC50 for gamma-secretase-mediated amyloid beta 42 production; assay type: protein-complex assay

SMILES	pIC50 [1]	pIC50 [2]	pIC50 [3]	Ratio IC50 [4]
CNC(=O)c1cc(Nc2cc(C(C)(C)C)ccc2C)nc(N2CCN(c3ccc(OC)cc3)C(C)(C)C2)n1	5.53	6.51	–	–
COc1ccc(N2CCN(c3nc(CO)cc(Nc4cc(C(C)(C)C)ccc4C)n3)CC2(C)C)cc1	6.08	7.47	5.21	180
COc1ccc(N2CCN(c3nccc(Nc4cc(C(C)(C)C)ccc4Cl)n3)CC2(C)C)cc1	6.00	6.16	–	–
COc1ccc(N2CCN(c3nccc(Nc4cc(C(C)(C)C)nn4C)n3)CC2(C)C)cc1	5.71	6.82	–	–
COc1ccc(N2CCN(c3nc(Nc4cc(C(C)(C)C)ccc4C)cc(OCCN4CCOCC4)n3)CC2(C)C)cc1	5.21	6.58	< 4.30	> 190
CCOc1cc(C)c(Nc2ccnc(N3CCN(c4ccc(OC)cc4)C(C)(C)C3)n2)cc1C	5.20	6.27	–	–
COc1ccc(N2CCN(c3nc(CC(=O)O)cc(Nc4cc(C(C)(C)C)ccc4C)n3)CC2(C)C)cc1	5.19	6.24	–	–
COc1ccc(N2CCN(c3nc(Nc4cc(C(C)(C)C)ccc4C)cc(OCCN(C)C)n3)CC2(C)C)cc1	5.80	6.97	4.54	270
COc1ccc(N2CCN(c3nccc(Nc4cc(C(C)(C)C)nn4CC(F)(F)F)n3)CC2(C)C)cc1	5.29	6.57	–	–
COc1ccc(N2CCN(c3nccc(Nc4cc(-c5ccccc5)ccc4C)n3)CC2(C)C)cc1	5.64	6.39	–	–
COc1ccc(N2CCN(c3nc(Nc4cc(C(C)(C)C)ccc4C)cc(OCCC4CCCN4C)n3)CC2(C)C)cc1 (stereo not given)	5.25	6.63	< 4.30	> 210
COc1ccc(N2CCN(c3nc(Nc4cc(C(C)(C)C)ccc4C)cc(OCCC(C)(C)O)n3)CC2(C)C)cc1	5.26	6.67	< 4.30	> 230
COC(=O)c1cc(Nc2cc(C(C)(C)C)ccc2C)nc(N2CCN(c3ccc(OC)cc3)C(C)(C)C2)n1	5.64	7.07	–	–
COc1ccc(N2CCN(c3nc(Nc4cc(C(C)(C)C)ccc4C)cc(C(=O)NCC4CCCO4)n3)CC2(C)C)cc1 (stereo not given)	5.09	6.71	< 4.30	> 250
COc1ccc(N2CCN(c3nc(Nc4cc(C(C)(C)C)ccc4C)cc(OC)n3)CC2(C)C)cc1	5.25	6.58	< 4.30	> 190
COc1ccc(N2CCN(c3nc(Nc4cc(C(C)(C)C)ccc4C)cc(N(C)CCN(C)C)n3)CC2(C)C)cc1	5.71	6.67	–	–
COc1ccc(N2CCN(c3nc(Nc4cc(C(C)(C)C)ccc4C)cc(C(=O)NCCN(C)C)n3)CC2(C)C)cc1	5.77	6.95	–	–
COc1ccc(N2CCN(c3nc(Nc4cc(C(C)(C)C)ccc4C)cc(C(=O)O)n3)CC2(C)C)cc1	5.72	6.63	–	–
COc1ccc(N2CCN(c3nccc(Nc4cc(C(C)(C)C)ccc4C)n3)CC2(C)C)cc1	5.25	6.59	–	–
CCOc1cc(C)c(Nc2ccnc(N3CCN(c4ccc(OC)cc4)C(C)(C)C3)n2)cc1C(C)C	6.13	7.45	–	–
COc1ccc(N2CCN(c3nc(CS(C)(=O)=O)cc(Nc4cc(C(C)(C)C)ccc4C)n3)CC2(C)C)cc1	5.19	6.46	–	–
CCN(CC)c1cc(C)c(Nc2ccnc(N3CCN(c4ccc(OC)cc4)CC3)n2)cc1C	5.43	5.72	–	–
CCN(CC)c1cc(C)c(Nc2ccnc(N3CCN(c4ccc(OC)cc4)C(C)(C)C3)n2)cc1C	5.53	6.77	–	–
COc1ccc(N2CCN(c3nccc(Nc4cc(C)ccc4C)n3)CC2(C)C)cc1	5.34	6.00	–	–
COc1ccc(N2CCN(c3nc(N)cc(Nc4cc(C(C)(C)C)ccc4C)n3)CC2(C)C)cc1	6.08	7.06	4.46	390
COc1ccc(N2CCN(c3nc(Nc4cc(C(C)(C)C)ccc4C)cc(S(C)(=O)=O)n3)CC2(C)C)cc1	5.24	6.40	–	–
CCOc1ccc(Nc2ccnc(N3CCN(c4ccc(OC)cc4)C(C)(C)C3)n2)c(C)c1	5.00	5.46	–	–
